22 molecules from ChEMBL document CHEMBL1127435 (J Med Chem, 1994) can be followed below.

Experiment [1] addresses T1, D(4) dopamine receptor (Homo sapiens, UniProt P21917).
T1 sequence (P21917 whole entry): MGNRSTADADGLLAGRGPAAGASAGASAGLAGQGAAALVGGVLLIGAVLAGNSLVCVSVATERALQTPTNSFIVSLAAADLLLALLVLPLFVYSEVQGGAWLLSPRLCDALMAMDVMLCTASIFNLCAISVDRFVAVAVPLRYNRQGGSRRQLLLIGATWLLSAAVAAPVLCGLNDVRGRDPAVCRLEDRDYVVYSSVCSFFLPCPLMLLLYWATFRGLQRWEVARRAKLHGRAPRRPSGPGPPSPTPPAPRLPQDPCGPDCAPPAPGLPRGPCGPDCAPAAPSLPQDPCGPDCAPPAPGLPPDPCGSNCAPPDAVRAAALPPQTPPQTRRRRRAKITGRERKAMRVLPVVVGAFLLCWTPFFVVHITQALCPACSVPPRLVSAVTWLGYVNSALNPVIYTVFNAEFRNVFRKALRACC
The experiment can be described thus: Affinity was evaluated as inhibition constant for dopamine D-4 receptor.

For another experiment, the target named is D(1A) dopamine receptor (Rattus norvegicus, UniProt P18901). Description: Affinity was evaluated as inhibition constant for dopamine receptor D1 using [3H]-SCH- 23390 as radioligand.
D(1A) dopamine receptor, sequence (P18901 whole entry): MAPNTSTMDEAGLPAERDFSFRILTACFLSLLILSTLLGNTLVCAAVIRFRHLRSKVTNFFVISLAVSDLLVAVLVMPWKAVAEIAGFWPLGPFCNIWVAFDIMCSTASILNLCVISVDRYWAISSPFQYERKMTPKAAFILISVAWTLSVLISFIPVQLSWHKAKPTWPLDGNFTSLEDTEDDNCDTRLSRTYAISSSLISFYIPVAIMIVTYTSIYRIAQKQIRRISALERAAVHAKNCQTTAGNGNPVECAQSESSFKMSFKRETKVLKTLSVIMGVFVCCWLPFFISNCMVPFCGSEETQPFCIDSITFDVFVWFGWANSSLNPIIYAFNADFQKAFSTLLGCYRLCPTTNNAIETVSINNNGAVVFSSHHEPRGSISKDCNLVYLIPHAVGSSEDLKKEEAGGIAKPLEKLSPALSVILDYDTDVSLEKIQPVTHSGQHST
Experiment [2] has as its target T2, 5-hydroxytryptamine receptor 2C (Rattus norvegicus, UniProt P08909).
T2 sequence (P08909 whole entry): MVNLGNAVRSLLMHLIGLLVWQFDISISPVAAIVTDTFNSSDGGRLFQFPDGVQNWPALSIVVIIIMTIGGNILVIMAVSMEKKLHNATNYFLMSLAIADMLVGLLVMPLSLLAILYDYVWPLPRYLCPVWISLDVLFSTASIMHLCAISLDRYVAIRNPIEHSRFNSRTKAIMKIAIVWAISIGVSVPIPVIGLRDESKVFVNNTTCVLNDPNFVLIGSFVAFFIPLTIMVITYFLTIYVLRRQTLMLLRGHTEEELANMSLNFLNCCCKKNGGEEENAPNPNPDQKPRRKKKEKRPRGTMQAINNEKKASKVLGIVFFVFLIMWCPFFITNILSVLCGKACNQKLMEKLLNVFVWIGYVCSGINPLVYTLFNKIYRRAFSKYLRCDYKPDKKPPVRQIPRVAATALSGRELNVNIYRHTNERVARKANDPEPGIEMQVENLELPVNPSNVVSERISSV
The experiment can be described thus: Affinity was evaluated as inhibition constant for serotonin 5-hydroxytryptamine 2C receptor.

The target in experiment [3] is T3, D(2) dopamine receptor (Homo sapiens, UniProt P14416). Description: Affinity was evaluated as inhibition constant for dopamine D-2 receptor.
T3 sequence (P14416 whole entry): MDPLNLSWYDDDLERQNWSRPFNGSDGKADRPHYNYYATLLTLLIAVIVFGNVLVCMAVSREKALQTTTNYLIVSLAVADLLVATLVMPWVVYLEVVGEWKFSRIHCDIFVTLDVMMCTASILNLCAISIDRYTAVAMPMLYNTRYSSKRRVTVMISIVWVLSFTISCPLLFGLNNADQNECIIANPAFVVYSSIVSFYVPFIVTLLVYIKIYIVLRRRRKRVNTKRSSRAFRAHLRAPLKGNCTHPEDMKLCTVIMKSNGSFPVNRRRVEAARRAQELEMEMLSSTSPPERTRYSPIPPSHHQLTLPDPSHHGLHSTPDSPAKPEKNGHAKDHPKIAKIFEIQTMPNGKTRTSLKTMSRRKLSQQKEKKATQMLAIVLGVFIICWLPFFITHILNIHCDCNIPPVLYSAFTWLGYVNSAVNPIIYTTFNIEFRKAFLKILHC
For experiment [4], the target named is T4, Serotonin 3 (5-HT3) receptor (Rattus norvegicus, UniProt P35563+Q9JJ16).
T4 sequence (P35563 whole entry): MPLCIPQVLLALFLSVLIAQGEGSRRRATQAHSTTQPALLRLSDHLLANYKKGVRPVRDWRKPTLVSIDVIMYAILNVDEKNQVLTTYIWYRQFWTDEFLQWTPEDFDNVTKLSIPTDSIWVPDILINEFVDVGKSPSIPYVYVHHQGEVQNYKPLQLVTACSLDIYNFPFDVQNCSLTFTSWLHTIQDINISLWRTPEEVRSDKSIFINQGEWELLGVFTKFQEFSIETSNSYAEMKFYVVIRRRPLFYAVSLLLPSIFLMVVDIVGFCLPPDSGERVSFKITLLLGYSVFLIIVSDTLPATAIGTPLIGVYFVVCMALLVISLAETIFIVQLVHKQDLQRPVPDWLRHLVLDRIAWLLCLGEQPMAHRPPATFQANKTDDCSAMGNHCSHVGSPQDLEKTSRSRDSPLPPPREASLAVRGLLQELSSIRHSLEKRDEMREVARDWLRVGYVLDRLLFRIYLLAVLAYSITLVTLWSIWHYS
T4 sequence (Q9JJ16 whole entry): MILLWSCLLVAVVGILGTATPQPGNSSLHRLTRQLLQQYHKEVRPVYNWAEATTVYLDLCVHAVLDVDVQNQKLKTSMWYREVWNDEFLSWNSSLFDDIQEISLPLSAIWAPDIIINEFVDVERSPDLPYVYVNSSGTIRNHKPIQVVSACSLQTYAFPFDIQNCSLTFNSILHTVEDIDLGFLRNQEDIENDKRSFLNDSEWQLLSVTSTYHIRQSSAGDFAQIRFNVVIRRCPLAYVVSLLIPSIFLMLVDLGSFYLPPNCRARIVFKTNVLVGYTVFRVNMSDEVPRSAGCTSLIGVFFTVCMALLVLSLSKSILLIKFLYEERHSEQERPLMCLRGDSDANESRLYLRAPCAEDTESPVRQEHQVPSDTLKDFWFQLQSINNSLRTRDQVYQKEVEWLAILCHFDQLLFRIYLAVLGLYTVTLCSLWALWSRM
Description: Affinity was evaluated as inhibition constant for serotonin 5-hydroxytryptamine 3 receptor. In kind it is protein-complex assay.

The nature of experiment [5]: Ratio between Ki values of D2 and S-3 receptors.
Experiment [6] is described as follows: Ratio between Ki values of D2 and S-2A receptors.
Experiment [7] concerns the target T5, 5-hydroxytryptamine receptor 2A (Rattus norvegicus, UniProt P14842). The experiment can be described thus: Affinity was evaluated as inhibition constant for serotonin 5-hydroxytryptamine 2A receptor.
Experiment [8] has as its target T2, 5-hydroxytryptamine receptor 2C. Description: Affinity was evaluated by inhibition of [125I]LSD binding to NIH 3T3 cells transfected with cloned rat 5-hydroxytryptamine 2C receptor. In kind it is cell-based, NIH3T3. The essentials: (§1)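 Membranes from confluent GF-6 and P0 cell monolayers, homogenized in ice-cold 0.32 M sucrose, spun at 44 000g, stored at -80°C in 50 mM Tris-HCl pH 7.6. Triplicate tubes held 5 nM [125I]LSD (stock), test compound at 10^-9 to 10^-5 M final and 1–5 μg protein. Nonspecific binding was defined with 10 μM mesulergine.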

Experiment [9] deals with T5, 5-hydroxytryptamine receptor 2A. Description: Affinity was evaluated by inhibition of [125I]LSD binding to NIH 3T3 cells transfected with cloned rat 5-hydroxytryptamine 2A receptor. In kind it is cell-based, NIH3T3. Put shortly: as §1
Experiment [10] addresses T4, Serotonin 3 (5-HT3) receptor. Description: Affinity was evaluated by inhibition of [3H]GR-65630 binding to NG108-15 cell transfected with cloned rat 5-hydroxytryptamine 3 receptor. In kind it is cell-based.
Experiment [11] addresses T3, D(2) dopamine receptor. The experiment can be described thus: Affinity was evaluated by inhibition of [3H]spiperone binding to COS cells transfected with human dopamine D-2(long) receptor. In kind it is cell-based. The essentials: (§2)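 Membranes from COS-7 cells transfected with human D-4 or D-2(long) receptor; [3H]spiperone binding inhibited in presence of sodium chloride. Ki averaged from two experiments.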

The target of experiment [12] is T1, D(4) dopamine receptor. Description: Affinity was evaluated by inhibition of [3H]-spiperone binding to COS cells transfected with human dopamine D-4 receptor. In kind it is cell-based. The essentials:
as §2

The structures appear in SMILES notation. “And” between values parts separate entries of the source, which are not always exact repeats. Equal entries are not always repeated.

T5 sequence (P14842 whole entry): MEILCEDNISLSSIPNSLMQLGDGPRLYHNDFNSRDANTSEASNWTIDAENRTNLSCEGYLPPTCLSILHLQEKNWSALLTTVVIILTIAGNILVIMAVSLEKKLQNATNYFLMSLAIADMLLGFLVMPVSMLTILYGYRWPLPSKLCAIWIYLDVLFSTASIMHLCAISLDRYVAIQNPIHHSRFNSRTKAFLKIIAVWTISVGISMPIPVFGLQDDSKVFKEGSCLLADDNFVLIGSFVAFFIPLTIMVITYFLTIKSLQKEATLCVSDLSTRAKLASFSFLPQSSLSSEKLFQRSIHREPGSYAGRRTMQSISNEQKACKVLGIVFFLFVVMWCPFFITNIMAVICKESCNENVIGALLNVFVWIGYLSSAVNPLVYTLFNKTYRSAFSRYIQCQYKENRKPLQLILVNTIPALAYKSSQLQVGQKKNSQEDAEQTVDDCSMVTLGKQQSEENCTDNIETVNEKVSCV

For the molecule `CN1CCN(C2=Nc3ccccc3Nc3ccccc32)CC1`, the Ki (in general, the dissociation constant of the complex between target and ligand, obtained from inhibition or displacement) on D(4) dopamine receptor [1] worked out at 420 nM; on D(1A) dopamine receptor, 200 nM; in experiment [2], 84 nM; at D(2) dopamine receptor [3] it was 2500 nM.

Take `CN1CCC(C2=Cc3cc(Cl)ccc3Cc3ccccc32)CC1`: the Ki at D(4) dopamine receptor [1] was 2700 nM; in experiment [4], 41 nM; in experiment [2], 3 nM; in experiment [7], 3 nM; at D(2) dopamine receptor [3], 560 nM. Besides, the values for the Ratio in experiment [5] and in experiment [6] were 14 and 200, respectively.

Consider `C[C@@H]1c2ccccc2C=C(C2=CCN(C)CC2)c2ccccc21`, for which the Ki amounted to 190 nM at D(4) dopamine receptor [1], 70 nM in experiment [2], 74 nM in [7] and 640 nM on D(2) dopamine receptor [3]. Also, in experiment [6], the Ratio is 8.6.

Consider `CN1CCN(C2=Cc3ccccc3Oc3ccccc32)CC1`, for which the Ki stood at 6 nM in experiment [8]; 4 nM in [9]; 41 nM in experiment [10]; 21 nM on D(2) dopamine receptor [11]; 2 nM at D(4) dopamine receptor [12]. The results for the Ratio in experiment [5] and in [6] were 0.51 and 5, respectively.

Turning to `CN1CCN(C2=Cc3ccccc3Cc3ccc(Cl)cc32)CC1`, the Ki was 6 nM in experiment [8], 2 nM in experiment [9] and 49 nM in experiment [10].

Turning to `CC1c2ccccc2C=C(N2CCN(C)CC2)c2ccccc21` (stereo not given), the Ki in experiment [8] was 36 nM; in experiment [9], 47 nM; at D(1A) dopamine receptor, 16 nM; at D(4) dopamine receptor [12], 12 nM.

Take `CN1CCN(C2=Cc3ccccc3Oc3ccc(Cl)cc32)CC1`: the Ki in experiment [8] was determined as 3 nM; in experiment [9] it was 3 nM; in [10], 84 nM; on D(2) dopamine receptor [11] it was 2.5 nM; at D(4) dopamine receptor [12], 0.54 nM. For the same molecule, the Ratio in [5] came out at 0.03; in experiment [6], 0.8.

Consider `CC(C)=C1c2ccc(Cl)cc2C=C(N2CCN(C)CC2)c2ccccc21`, for which the Ki was determined as 370 nM in experiment [8]; 230 nM in [9]; 98 nM on D(1A) dopamine receptor; 100 nM in experiment [10]; 690 nM on D(2) dopamine receptor [11]; 930 nM at D(4) dopamine receptor [12]. In addition, the Ratio in experiment [5] is 6.9; in [6], 3.

As to `C=C1c2ccccc2C=C(C2=CCN(C)CC2)c2ccccc21`, the Ki stood at 330 nM on D(4) dopamine receptor [1], 35 nM in experiment [2], 30 nM in [7] and 250 nM at D(2) dopamine receptor [3]. Also, the Ratio in [6] was 8.3.

For the molecule `CN1CCN(C2=Nc3ccccc3Oc3ccc(Cl)cc32)CC1` [LOXAPINE], the Ki on D(4) dopamine receptor [12] came out at 4.9 nM.

As for `CC1CCN(C2=Cc3cc(Cl)ccc3Cc3ccccc32)CC1`, the Ki is 1000 nM at D(4) dopamine receptor [1]; more than 1000 nM in experiment [4]; more than 1000 nM in experiment [2]; more than 1000 nM in experiment [7]; 1400 nM at D(2) dopamine receptor [3]. Moreover, the Ratio in experiment [5] and in experiment [6] was less than 1 each time.

Consider `CN1CCN(C2=Cc3cc(Cl)ccc3Cc3ccccc32)CC1`, for which the Ki in experiment [8] came out at 7 nM; in experiment [9], 3 nM; in [10] it was 120 nM; at D(4) dopamine receptor [12], 2900 nM.

As for `CN1CCN(C2=Nc3ccccc3Nc3ccc(Cl)cc32)CC1` [ISOCLOZAPINE], the Ki on D(4) dopamine receptor [1] is 16 nM; in [4], 22 nM; on D(1A) dopamine receptor it was 14 nM.

For `CC(C)=C1c2ccccc2C=C(C2=CCN(C)CC2)c2ccccc21`, the Ki was 3300 nM and 830 nM and 1500 nM in experiment [2]; 2200 nM and 830 nM and 1200 nM in experiment [7]; 520 nM and 790 nM and 570 nM on D(2) dopamine receptor [3].

Take `CN1CCN(C2=Nc3cc(Cl)ccc3N(C)c3ccccc32)CC1`: the Ki at D(4) dopamine receptor [1] is 120 nM; in [4], 40 nM; in experiment [2], 74 nM; in [7], 140 nM; on D(2) dopamine receptor [3] it was 1100 nM. Also, the Ratio is 28 in [5] and 7.9 in experiment [6].

For `C/C=C1/c2ccccc2C=C(N2CCN(C)CC2)c2ccccc21`, the Ki in [8] amounted to 110 nM; in [9], 98 nM; on D(1A) dopamine receptor, 68 nM; in experiment [10], 35 nM; at D(2) dopamine receptor [11], 730 nM; at D(4) dopamine receptor [12] it was 300 nM. Besides, the Ratio in experiment [5] was determined as 21; in [6] it was 7.4.

With `CC(C)=C1c2ccccc2C=C(N2CCN(C)CC2)c2ccccc21`, the Ki in experiment [8] came to 390 nM; in experiment [9], 250 nM; on D(1A) dopamine receptor, 120 nM; in [10], 81 nM; at D(2) dopamine receptor [11], 290 nM; on D(4) dopamine receptor [12], 2700 nM. Moreover, the results for the Ratio in experiment [5] and in experiment [6] were 3.6 and 1.2, respectively.

On to `CN1CCN(C2=Nc3cc(Cl)ccc3Oc3ccccc32)CC1` [ISOLOXAPINE], for which the Ki is 19 nM in experiment [8], 11 nM in [9], 39 nM in experiment [10] and 23 nM on D(4) dopamine receptor [12].

On to `CC1c2ccccc2C=C(C2=CCN(C)CC2)c2ccccc21` (racemic), for which the Ki worked out at 320 nM at D(4) dopamine receptor [1], 89 nM in experiment [2], 72 nM in [7] and 680 nM at D(2) dopamine receptor [3]. Besides, in experiment [6], the Ratio is 9.4.

Consider `CN1CCN(C2=Cc3cc(Cl)ccc3Oc3ccccc32)CC1`, for which the Ki in experiment [8] was determined as 6 nM; in [9] it was 3 nM; in experiment [10], 57 nM; on D(2) dopamine receptor [11] it was 8.7 nM; on D(4) dopamine receptor [12], 0.9 nM. Moreover, the results for the Ratio in experiment [5] and in experiment [6] were 0.15 and 3, respectively.

For `C[C@H]1c2ccccc2C=C(C2=CCN(C)CC2)c2ccccc21`, the Ki at D(4) dopamine receptor [1] worked out at 400 nM; in experiment [2], 250 nM; in experiment [7], 200 nM; on D(2) dopamine receptor [3], 730 nM. Also, in experiment [6], the Ratio was 3.7.

As for `C=C1c2ccccc2C=C(N2CCN(C)CC2)c2ccccc21`, the Ki in [8] amounted to 18 nM; in experiment [9] it was 11 nM; on D(1A) dopamine receptor it was 4.7 nM; in [10], 31 nM; on D(2) dopamine receptor [11], 57 nM; on D(4) dopamine receptor [12] it was 47 nM. In addition, the Ratio in experiment [5] was determined as 1.8; in [6], 5.2.
